Activity calls are given as the source filed them.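 The calls were made as follows: active = at least 50% ABHD10 inhibition in mouse heart after 25 mg/kg, and no other enzyme inhibited 50% at any dose; inactive = the rest.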
What was measured:
[1] = ABHD10 inhibition in dosed mice, late-stage follow-up, in vivo study for PME-1 inhibitor project, gel-based competitive ABPP, fluorescence, mouse heart (AID 602485); details: C57BL/6 mice i.p., heart proteome, FP-Rh gel ABPP; anti-targets at any tested dose
Method in brief: (§1)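 System – C57BL/6 mouse heart soluble proteome · Repeats – n of 1 per dose · Timing – 6 h in vivo exposure, probe labelling 30 min at 25 °C · Signal – SDS-PAGE with in-gel fluorescence scanning of probe-labelled bands · Also added – FP-Rh activity-based probe, 1 µM final · Benchmarks – vehicle-dosed mice as high control, blank gel background as low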

[2] = target: Palmitoyl-protein thioesterase ABHD10, mitochondrial (Mus musculus) (UniProt Q6PE15); assay: as above; details: C57BL/6 mice i.p., heart proteome, FP-Rh gel ABPP, stronger effect = higher value
Method in brief: as §1

Sequence of Palmitoyl-protein thioesterase ABHD10, mitochondrial (Mus musculus) (Q6PE15 whole entry, looked up): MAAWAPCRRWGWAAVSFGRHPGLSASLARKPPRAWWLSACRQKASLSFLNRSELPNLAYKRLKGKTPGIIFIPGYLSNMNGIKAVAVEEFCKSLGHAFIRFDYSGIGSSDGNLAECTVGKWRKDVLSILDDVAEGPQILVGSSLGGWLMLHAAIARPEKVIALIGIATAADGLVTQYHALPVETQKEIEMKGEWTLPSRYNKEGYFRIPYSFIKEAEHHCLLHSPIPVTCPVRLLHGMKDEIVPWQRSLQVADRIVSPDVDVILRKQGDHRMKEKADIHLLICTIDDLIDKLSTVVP

For `CC[C@@]1(c2ccc(C)cc2)C(=O)N(C(=O)OC(C)C)N1C(=O)OC(C)C`, the outcome [1] was “inactive”, the inhibition [2] was 99% and the inhibition ([2]; inhibition at 6 mg/kg) was 10%. For the same compound, the inhibition ([2]; inhibition at 13 mg/kg) was 60%.

Reference: PubChem BioAssay AID602485 (The Scripps Research Institute Molecular Screening Center, 2012)
